MPTP inh = inhibitors of mitochondrial permeability transition pore; isolated mouse mitochondria, Ca2+ swelling absorbance, 30 min; 1.4% of 360,000 active; inhibition, % at 10 µM;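 active means inhibition of 50% or more, scaled per plate between neutral and stimulator controls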;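 further: 0% = DMSO wells given calcium and 100% = 1 mM EGTA wells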
Exocytosis inh = lytic granule exocytosis inhibition; TALL-104 LAMP-1 surface exposure, flow cytometry; cells stimulated with thapsigargin and PMA; 0.66% of 360,000 active; AID 651702; inhibition, % at 10 µM;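 active means inhibition above about 55%, limit read from the data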
T cell HTS = T cell immune modulators affecting CD8 T cell-vesicle binding. response (vesicle binding), % at 7 µM. 2C CD8+ T cell-vesicle binding, flow cytometry; stronger effect = lower value. AID 2052. 0.068% of 330,000 active;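 active means response, share of CD8 T cells binding vesicles, and their 90th percentile fluorescence all below set limits, cut at about 80% in these data, passing the limit was not always enough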;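 further: values below 100% mean blocked vesicle binding to the CD8+ T cells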
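Assay system – 2C mouse CD8+ T cells · Also added – QL9-loaded Drosophila micro-vesicles · Timing – Cell–vesicle co-incubation 1.5 h at 37 °C, staining 20 min on ice · Signal – flow cytometry of vesicle-bound cells · Measure – percent CD8+ FL2 mean versus row control · Controls – Peptide-free naked vesicles (low) and QL9 vesicles with 0.7% DMSO vehicle (high)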
rCAG RNA binder = molecules binding r(CAG) RNA repeats | r(CAG) RNA repeat, TO-PRO-1 dye displacement fluorescence | 1.3% of 370,000 active | inhibition, % at 3 µM | AID 651821;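 active means inhibition above the plate cutoff, the mean of all test compounds on that plate plus 3 SD, cut at about 35% in these data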;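 further: 0% = DMSO alone and 100% = 100 µM mitoxantrone as full dye displacement; higher means more dye released from RNA so lower well fluorescence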
B2AR ag = activates human beta-2 adrenergic receptor causing internalization; response, % (test concentration not listed); 0.43% of 340,000 active; Am2.2-beta2AR cells, FAP receptor internalization, flow cytometry;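 active means response above a set limit, near 3 SD of response in nonfluorescent compounds, cut at about 42% in these data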
Target sequence (P07550 whole entry, looked up): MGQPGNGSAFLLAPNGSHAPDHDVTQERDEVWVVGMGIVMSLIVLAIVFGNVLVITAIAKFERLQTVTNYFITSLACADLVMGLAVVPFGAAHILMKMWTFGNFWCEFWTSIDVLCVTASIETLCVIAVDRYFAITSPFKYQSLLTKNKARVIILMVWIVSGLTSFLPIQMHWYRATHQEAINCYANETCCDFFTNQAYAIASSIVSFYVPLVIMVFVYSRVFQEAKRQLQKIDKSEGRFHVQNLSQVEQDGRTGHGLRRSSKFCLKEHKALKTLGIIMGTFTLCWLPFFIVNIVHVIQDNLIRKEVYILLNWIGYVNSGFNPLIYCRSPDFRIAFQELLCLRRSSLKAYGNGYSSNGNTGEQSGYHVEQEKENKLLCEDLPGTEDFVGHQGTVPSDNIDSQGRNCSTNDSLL
V-ATPase pHluor = alters yeast V-ATPase proton transport. S. cerevisiae, pHLuorin cytosolic pH fluorescence. response, % at 10 µM. 0.37% of 350,000 active. AID 504577; in the data active means response mostly above about 7.3%, no sharp cut-off; inactive means mostly below about 5.4%; further: actives read high
Exocytosis CP01 = blocks lytic granule exocytosis; 11% of 1,500 active; shares compounds with Exocytosis inh; AID 651954; inhibition, % at 10 µM; TALL-104 cells, LAMP-1 externalization, flow cytometry; stimulated with PMA plus thapsigargin; in the data active means inhibition above about 60%;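 further: 0% = stimulated vehicle wells and 100% = unstimulated wells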
* marks the source's active call; other numbers are inactive results; i = inactive; . = not tested or not shown. Compounds with a hit are over-represented: about 3.8% of the library has one in this group of screens.

SMILES	MPTP inh	Exocytosis inh	T cell HTS	rCAG RNA binder	B2AR ag	V-ATPase pHluor	Exocytosis CP01
CCOc1ccc2nc(C)cc(Nc3cccc([N+](=O)[O-])c3)c2c1	8.9	90.2*	217.7	24.5	8.4	-1.8	80.0*
COc1ccc(C(=O)Nc2sc3c(c2C(=O)NCc2ccco2)CCCC3)cc1OC	-2.6	55.8*	200.1	6.2	12.6	-0.3	4.8
Cc1cccc(-c2noc(CNC(=O)c3ccc4c(c3)OCO4)n2)c1	-3.0	55.7*	199.4	4.6	-15.1	-2.0	-5.8
COC(=O)Cc1nnn2c1[C@@H](C)[C@@H](c1ccccc1Br)OC[C@@H]2c1ccccc1	.	.	.	1.2	.	.	.
Cc1ccc(CNc2ccc([N+](=O)[O-])cc2C(N)=O)cc1	-2.2	13.4	555.6	4.5	-3.2	-0.5	.
COc1ccccc1C(=O)Nc1c2c(nn1-c1cccc(C)c1C)CS(=O)(=O)C2	-3.4	70.7*	387.5	0.2	-9.7	0.3	-0.6
COCC1CCCN(Cc2cn(Cc3ccccc3)nc2-c2cc3ccccc3o2)C1 (stereo not drawn)	1.0	70.4*	639.3	-3.8	23.2	-1.8	-4.6
CN(Cc1ccccc1OCCO)CC1CCCN(CCc2ccc(Cl)cc2)C1 (stereo not drawn)	2.2	57.9*	242.3	-5.4	-1.3	2.3	-11.2
CCOc1cc(CNC(C)(C)CO)cc(Br)c1OCc1ccc(Cl)cc1Cl	7.4	66.5*	120.0	2.5	34.0	-3.7	35.4
C[C@@H]1ON(C)[C@H]2C[C@H]3c4[nH]c5cccc(-c6ccc7c(c6)OCO7)c5c4CCN3C(=O)[C@@H]12	.	.	.	12.6	.	.	.
CC1(C(=O)OCC(=O)Nc2nc(-c3ccc(F)c(F)c3)cs2)CC1(Cl)Cl (stereo not drawn)	5.9	91.6*	295.5	0.4	23.1	1.9	100.8*
COc1ccc(N2CCN(c3ncnc4scc(-c5ccc(C)cc5)c34)CC2)cc1	1.4	80.4*	388.2	3.0	-2.4	-0.3	-11.6
O=C(O)Cn1c(-c2ccccn2)nc2ccccc21	0.3	-7.9	642.5	2.7	3.3	1.7	.
O=S1(=O)c2ccc(N3CCSCC3)cc2Oc2ccccc2CN1Cc1cn(Cc2ccc(F)cc2)nn1	.	.	.	7.1	.	.	.
CCOC(=O)c1nnc(-c2ccccc2)nc1Sc1c(Cl)cccc1Cl	-1.0	95.8*	359.1	-0.4	22.0	-2.5	56.7
CCc1cc2c(nc1CC)CCCN2Cc1ccccc1C(F)(F)F	.	.	.	5.1	.	.	.
O=C(N[C@@H](Cc1ccccc1)C(=O)O)c1ccc(C(F)(F)F)cc1	-0.6	84.5*	491.8	12.2	4.2	0.1	-3.1
O=C(CCS(=O)(=O)c1ccccc1)Nc1ccc(F)cc1Cl	.	.	.	2.5	.	.	.
CCCCC(=O)N(Cc1ccccc1)c1ccccc1C(=O)Nc1cc(OC)ccc1OC	.	.	.	3.9	.	.	.
COC(=O)N1C[C@H](OC(=O)c2ccc(-c3ccccc3)cc2)[C@H]2C[C@@H]1c1ccccc1O2	.	.	.	0.7	.	.	.
Clc1ccc(C2Nc3cccc4cccc(c34)N2)c(Cl)c1	3.3	73.6*	.	9.8	6.0	-2.3	7.4
NC(Cc1ccc(Cl)cc1)c1csc(Nc2ccc(C(=O)c3ccccc3)cc2)n1 (stereo not drawn)	4.3	58.2*	.	14.5	.	.	10.0
CCOC(=O)Nc1nc(-c2ccc(F)cc2F)cs1	1.0	65.1*	408.0	0.2	0.6	1.4	-13.7
COc1ccc(N/C=C/C(=O)c2cc(OC)c(OC)c(OC)c2)cc1	2.5	57.0*	673.0	-5.0	19.1	-3.5	-10.6
COC(=O)N1[C@H](C)C=C[C@]1(Cc1ccccc1)C(=O)OC	-1.7	57.2*	391.9	9.5	-1.0	4.5	-13.2
SMILES	MPTP inh	Exocytosis inh	T cell HTS	rCAG RNA binder	B2AR ag	V-ATPase pHluor	Exocytosis CP01
COCCNC(=O)c1cc(-c2ccccn2)nc2ccc(S(=O)(=O)N3CCC(C)CC3)cc12	-0.3	-2.4	371.0	-1.2	0.0	-2.8	.
CCOc1ccc(NC(=O)C[n+]2ccc(N(C)C)cc2)cc1	-0.5	-0.2	238.9	3.6	1.4	-1.0	.
Cc1nc(SCc2nc3ccc([N+](=O)[O-])cc3[nH]2)c2oc3ccccc3c2n1	33.2	93.3*	211.3	14.2	20.1	2.3	-13.7
CCN(Cc1ccc(O)cc1)CC1CCCN(CCc2cccc(F)c2)C1 (stereo not drawn)	0.6	67.2*	263.4	2.9	5.8	-0.6	-12.6
Oc1ccc(Br)cc1C=Nc1ccc(Cl)cc1	3.1	4.0	782.2	-0.4	9.8	0.7	.
CN(C(=O)[C@H]1O[C@@H](n2cnc(C(N)=O)n2)[C@H](O)[C@@H]1O)c1ccccc1	.	.	.	2.2	.	.	.
CCc1nc2ccc(C(=O)Nc3cc(-c4ccccc4)ccc3OC)cn2c1N(C)CCC(C)C	1.9	0.0	.	13.0	.	.	.
CN(C)S(=O)(=O)c1cccc(NC(=O)CCCSc2ccccc2)c1	2.1	41.7	151.6	1.2	-8.8	1.8	.
Clc1ccc(CN2CCN(N=Cc3ccncc3)CC2)cc1	.	.	.	0.2	.	.	.
COC(=O)[C@]12C[C@H](CC(=O)NCC34CC5CC(CC(C5)C3)C4)C(=O)N(Cc3ccccc3)C1=C[C@H](C1CCCC1)O[C@@H]2C	.	.	.	10.9	.	.	.
O=c1ccc2cc(S(=O)(=O)N3CCN(c4ccccc4F)CC3)ccc2o1	0.7	-1.0	201.7	0.5	-20.1	-4.9	.
Cc1ccc2cccc(NC(=O)c3ccc(Br)o3)c2n1	1.5	89.1*	129.0	4.4	6.0	-3.2	-4.2
COc1ccc2c(c1)CCCN2C(=O)C1CCCN(S(=O)(=O)c2cccs2)C1 (stereo not drawn)	.	.	.	0.4	.	.	.
Cc1ccc2c(c1)N(CCCC(=O)N(C)Cc1ccc(F)cc1)C(=O)CO2	.	.	.	1.7	.	.	.
COCCn1c(SCC(=O)Nc2ccccc2OC)nc2c(oc3ccccc32)c1=O	0.9	64.6*	135.1	1.9	-6.1	3.5	0.5
COC(=O)c1cc2c(c3c4cc(OC)ccc4n(S(=O)(=O)c4ccc(OC)cc4)c13)C(=O)N(Cc1ccco1)C2	.	.	.	21.4	.	.	.
Cc1ccc2nc(-c3ccc(NC(=O)Cc4cccs4)cc3)[nH]c2c1	-0.1	68.0*	531.9	12.9	11.3	-1.6	-12.4
COc1ccc(-n2nnnc2S(=O)(=O)CC(=O)N2CCCCC2)cc1	-1.6	60.4*	161.7	2.8	15.3	-1.4	8.0
O=C(Nc1nnc(SCc2ccc(Cl)cc2)s1)c1ccco1	-2.3	1.1	264.0	4.5	-12.6	1.5	.

Screens (PubChem BioAssay)
